High-throughput results (PubChem)
ARFGAP1 inh – rat ARFGAP1 inhibition. Q62848. Arfgap1-stimulated ARF1 GTP hydrolysis, GDP FP detection. inhibition, % at 16.5 µM. actives 0.26% (n = 360,000);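 active means inhibition above a per-plate limit, mean inhibition of low control wells plus 3 SD, cut at about 25% in these data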;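 further: 0% = DMSO wells with enzyme and 100% = wells lacking Arfgap1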
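system = rat Arfgap1 catalytic domain, aa 1-136 | technique = FP, GDP Alexa 633 tracer displaced from anti-GDP antibody, 620/688 nm | compound = one concentration, 16.5 µM, DMSO 1.26% | medium = HEPES-based buffer, pH 7.5 | timing = compound-enzyme preincubation 20 min, reaction 120 min, detection 60 min, 25 °C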
Neddyl block – cullin neddylation inhibition; AID 651699; TR-FRET cullin neddylation, biochemical; actives 0.58% (n = 360,000); inhibition, % at 25 µM; in the data active means inhibition above about 36%
Target sequence (P61081 whole entry, looked up): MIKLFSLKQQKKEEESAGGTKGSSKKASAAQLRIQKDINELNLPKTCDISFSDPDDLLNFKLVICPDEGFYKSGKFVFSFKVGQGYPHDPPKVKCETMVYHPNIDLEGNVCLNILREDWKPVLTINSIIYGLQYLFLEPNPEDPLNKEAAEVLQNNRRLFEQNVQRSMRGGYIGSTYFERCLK
Target sequence (Q13564 whole entry, looked up): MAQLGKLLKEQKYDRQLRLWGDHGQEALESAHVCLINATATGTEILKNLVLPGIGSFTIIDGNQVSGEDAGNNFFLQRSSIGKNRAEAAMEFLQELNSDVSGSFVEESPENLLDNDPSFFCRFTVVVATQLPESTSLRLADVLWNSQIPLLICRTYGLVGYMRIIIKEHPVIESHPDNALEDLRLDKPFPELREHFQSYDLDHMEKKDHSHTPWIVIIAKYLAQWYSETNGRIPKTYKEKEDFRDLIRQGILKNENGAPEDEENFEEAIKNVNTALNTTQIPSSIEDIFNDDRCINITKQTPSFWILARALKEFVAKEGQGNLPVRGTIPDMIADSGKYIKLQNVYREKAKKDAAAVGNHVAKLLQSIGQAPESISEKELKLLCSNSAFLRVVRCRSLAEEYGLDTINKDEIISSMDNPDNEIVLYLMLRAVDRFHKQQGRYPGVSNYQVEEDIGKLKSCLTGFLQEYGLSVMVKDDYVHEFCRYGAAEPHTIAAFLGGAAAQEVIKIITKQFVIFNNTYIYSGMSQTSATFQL
ASAP1 GAP inh – ASAP1 ArfGAP inhibition. actives 0.19% (n = 360,000). inhibition, % at 16.5 µM. AID 624377. ASAP1-stimulated ARF1 GTP hydrolysis, GDP FP detection. Q9ULH1; in the data active means inhibition above about 25%;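 further: 0% = vehicle with enzyme and substrate and 100% = no enzyme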
Cardio protect – myocardial damage modulation in H9c2 cells. H9c2 cardiomyocytes, H2O2 injury protection, ATPLite, 2 h. protection from H2O2 cell death, % at 20 µM. actives 0.63% (n = 360,000). AID 588492;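 active means compounds giving at least 50% protection of heart cells from peroxide-induced death in the single-dose screen, raw or plate-pattern-corrected value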;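 further: 0% = DMSO wells with peroxide and 100% = DMSO wells without peroxide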
Neddyl conf – cullin neddylation inhibition, confirmation; TR-FRET cullin neddylation biochemical assay; calls only at 25 µM; actives 13% (n = 1,800); shares compounds with Neddyl block; in the data active means inhibition above about 40%;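 further: neddylation substrate is the cullin 1 ring ligase complex with SKP2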
* = called active by the depositor; i = inactive; . = no result shown; + = active, no number. The list is not random: actives were taken first. Their share in the collection is about 1.6%.

SMILES	ARFGAP1 inh	Neddyl block	ASAP1 GAP inh	Cardio protect	Neddyl conf
CC(=O)OCC(COC(C)=O)(CN1C(=O)c2ccccc2C1=O)CN1C(=O)c2ccccc2C1=O	8.0	.	-0.4	.	.
CC(C)(C)c1ccc(OCCCC(=O)NNC(=O)c2ccccc2O)cc1	9.8	24.6	3.9	52.5*	.
COC(=O)C1=C(C)N(C)C(=NCc2ccccc2C(F)(F)F)NC1c1ccc(C(F)(F)F)cc1 (stereo not drawn)	-3.2	.	-16.5	.	.
COc1ccc(-c2cc(C(=O)NCC(c3ccco3)N(C)C)c3ccccc3n2)cc1OC (stereo not drawn)	3.4	41.4*	6.3	12.6	i
Cc1ccccc1NC(=O)Cn1cnc2c(oc3ccccc32)c1=O	-10.6	1.8	-19.9	5.8	.
CC(=O)NCCNc1nc2cc(-c3cccc(C(F)(F)F)c3)sc2c(=O)n1C	4.4	-102.1	-3.4	8.2	.
CC(=O)NCC1CCCN(Cc2cn(-c3ccccc3)nc2-c2ccc3c(c2)OCO3)C1 (stereo not drawn)	9.2	40.4*	4.9	12.1	i
COc1ccc2nc3ccccc3[n+]([O-])c2c1	4.2	46.7*	2.3	-8.9	.
COc1ccc(N2C(=O)c3[nH]nc(-c4ccccc4)c3C2c2ccc(Br)cc2)cc1 (stereo not drawn)	3.9	.	-0.5	.	.
COc1cccc(N(C(=O)c2snc(C(N)=O)c2N)C(C(=O)NCc2ccccc2)c2ccc(O)cc2)c1 (stereo not drawn)	-3.2	52.5*	-0.5	7.6	+
O=C(O)c1ccc(N/N=C/c2cn(Cc3ccc(F)cc3)c3ccccc23)cc1	0.1	45.5*	-10.7	4.0	.
CCCCN(C(=O)c1c(C)noc1C)c1c(N)n(CCCC)c(=O)[nH]c1=O	0.3	15.1	7.4	3.3	.
COc1cc(NC(=O)Nc2nnc([C@H]3C[C@H](O)[C@@H](CO)O3)s2)cc(OC)c1	-3.6	-7.5	5.3	1.5	.
CCOCCn1c2ccccc2c2nc3ccccc3nc21	0.4	40.7*	-8.1	1.9	i
c1ccc(-c2cc3nc(NCc4cccs4)nc(NCc4ccc5occc5c4)c3s2)cc1	3.1	-116.8	-0.8	-5.3	.
CC(C)(C)OC(=O)N[C@H]1C=C[C@@H](CC(=O)OCC(F)(F)F)C1	14.1	.	15.5	.	.
Nc1c2c(=O)oc(-c3ccccc3)cc2nn1-c1ccccc1	16.2	50.0*	-12.2	-1.3	+
COC(=O)C1=C(C)N=C2SC(C#N)=C(N)N2C1c1ccc(OCc2ccccc2)cc1 (stereo not drawn)	0.7	41.9*	2.1	-1.0	i
COc1ccc(C2CC(c3ccc(OC)cc3)n3nc(NC(=O)c4ccco4)nc3N2)cc1 (stereo not drawn)	6.8	38.8*	5.4	0.9	i
Cc1cccc(NC(=O)c2oc3ccc(S(=O)(=O)N4CCOCC4)cc3c2C)c1C	2.7	27.3	8.7	76.2*	.
C[C@H](O)[C@@H]1C(=O)N2CCc3c([nH]c4ccccc34)[C@@H]2C[C@@H]1N(C)C(=O)c1ccco1	5.1	37.2	4.3	2.3	.
COc1cccc(/C=N/NC(=O)CNC(=O)c2cccs2)c1O	-0.9	18.2	8.2	63.1*	.
COc1cc(OC)cc(C(=O)c2c(C)c(C#N)c3ccccn23)c1	-3.7	-64.2	1.8	21.8	.
COc1ccc(-c2nc3c4ccccc4ccn3c2CN2CCCCC2)cc1OC	-6.2	42.5*	-8.2	0.4	i
CCN(CC)c1ccc(/C=N/NC(=O)c2ccc3nc[nH]c3c2)c(O)c1	.	38.3*	.	40.4	.
SMILES	ARFGAP1 inh	Neddyl block	ASAP1 GAP inh	Cardio protect	Neddyl conf
COC(=O)[C@]12C[C@H](CC(=O)N3CCOCC3)C(=O)N(CCC3=CCCCC3)C1=C[C@H](C(C)(C)C)O[C@@H]2C	-8.8	.	4.4	.	.
COc1cc(NC(=O)c2csc(-c3ccncc3)n2)cc(C(=O)Nc2cccc(C(F)(F)F)c2)c1	8.5	-32.3	0.0	59.4*	.
NC(=O)c1c(NC(=O)c2ccc(N3C(=O)CCC3=O)cc2)sc2c1CCCC2	4.4	4.2	5.8	5.2	.
CC1CCc2sc(NC(=O)c3ccc(N4C(=O)CCC4=O)cc3)c(C(N)=O)c2C1 (stereo not drawn)	-5.8	42.8*	1.9	0.5	.
COc1ccc(Nc2nnc(-c3ccc(C)cc3)c3ccccc23)cc1C(=O)N1CCCCC1	-2.2	43.6*	8.4	2.8	i
Cc1ccc2nc(Cl)cc(=O)n2c1	-8.4	43.5*	14.1	6.5	i
Cc1cc(C(=O)NNC(=O)CCCOc2ccccc2)c(C)o1	-6.4	12.9	-9.4	-1.6	.
COc1ccc(C=CC(=O)c2c(N)n(C)c(=O)n(C)c2=O)cc1	-6.1	.	-5.3	.	.
CSc1ccc(CN2CCC2(C)C(=O)NC2CCc3ccccc32)cc1 (stereo not drawn)	15.9	1.3	-2.1	-7.5	.
NS(=O)(=O)c1cc(Br)c2c(c1)S(=O)(=O)NCN2	-6.1	-2.6	-1.2	-7.4	.
CC(c1ccc(Cl)cc1)N(CCN(C)C)c1ccccn1 (stereo not drawn)	-3.8	.	-6.2	.	.
CCOC(=O)c1[nH]c2ccc(F)cc2c1NC(=O)CN1CCN(C/C=C/c2ccccc2)CC1	13.0	41.6*	6.4	-38.1	i
COc1ccc(C(CCN2CCOCC2)c2c(OC)cc(OC)c3c(-c4ccccc4)cc(=O)oc23)cc1 (stereo not drawn)	-3.4	44.8*	7.7	-1.5	i
